Here are results for 18 compounds from ChEMBL document CHEMBL1144711, “Polyaminohydroxamic acids and polyaminobenzamides as isoform selective histone deacetylase inhibitors” (J Med Chem, 2008).

Structures are written as SMILES. A value given as a limit tells only on which side of the number the result lay.

Assay [1] has as its system HCT-116. In words: Increase in acetylated histone H4 level in human HCT116 cells at 10 uM after 24 hrs relative to control. It counts as functional. In outline: (§1)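 HCT116 cells adhered overnight, then exposed to 10 μM compound for 24 h. Cells lysed in HEPES pH 7.9/NaCl/Triton buffer with protease inhibitors at 4 °C. 30 μg total protein per lane run on 10% Bis-Tris gels and blotted with antibodies to AcH3, AcH4, p21waf1 or acetylated α-tubulin, with α-actin also probed. Infrared fluorescent secondaries used for quantification; single determinations reported as fold increase.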

The target in assay [2] is T1, Histone deacetylase (Homo sapiens) (UniProt Q13547+O15379+Q9UBN7+Q92769+Q9UQL6+Q8WUI4+Q9BY41+Q96DB2+P56524+Q9UKV0+Q969S8). The conditions noted are these: HeLa, at 1 µM.
Assay [3] concerns HCT-116. Description: Increase in acetylated alpha tubulin level in human HCT116 cells at 10 uM after 24 hrs relative to control. It counts as functional. In outline: as §1
Assay [4] relates to HCT-116. Description: Cytotoxicity against human HCT116 cells assessed as cell viability after 96 hrs by MTS reduction assay. It counts as functional, cell-based. The conditions noted are these: HCT-116, 96 h. (Tetrazolium assays rely on reduction of a dye to a coloured formazan, in cell work by metabolically active cells.)
The subject of assay [5] is HCT-116. In words: Increase in p21waf1 re-expression in human HCT116 cells at 10 uM after 24 hrs relative to control. The assay is classed as functional. In outline:
as §1

The test system of assay [6] is HCT-116. In words: Increase in acetylated histone H3 level in human HCT116 cells at 10 uM after 24 hrs relative to control. The assay is classed as functional. Put shortly:
as §1

Assay [7] concerns the target T1, Histone deacetylase (Homo sapiens). In words: Inhibition of human HDAC in HeLa cells at 5 uM. The assay is classed as cell-based.
A short description of assay [8]: Inhibition of [14C]spermidine uptake at human polyamine transporter in ML1 cells. The assay is classed as cell-based. Put shortly:
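Competition for 14C-spermidine uptake in ML-1 acute myelogenous leukemia cells. Concentration-dependent spermidine uptake measured in the presence of 0.0, 10.0, 25.0 and 50.0 μM test compound.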

In assay [9] the target is T2, Protein deacetylase HDAC6 (Homo sapiens) (UniProt Q9UBN7).
T2 sequence (whole entry): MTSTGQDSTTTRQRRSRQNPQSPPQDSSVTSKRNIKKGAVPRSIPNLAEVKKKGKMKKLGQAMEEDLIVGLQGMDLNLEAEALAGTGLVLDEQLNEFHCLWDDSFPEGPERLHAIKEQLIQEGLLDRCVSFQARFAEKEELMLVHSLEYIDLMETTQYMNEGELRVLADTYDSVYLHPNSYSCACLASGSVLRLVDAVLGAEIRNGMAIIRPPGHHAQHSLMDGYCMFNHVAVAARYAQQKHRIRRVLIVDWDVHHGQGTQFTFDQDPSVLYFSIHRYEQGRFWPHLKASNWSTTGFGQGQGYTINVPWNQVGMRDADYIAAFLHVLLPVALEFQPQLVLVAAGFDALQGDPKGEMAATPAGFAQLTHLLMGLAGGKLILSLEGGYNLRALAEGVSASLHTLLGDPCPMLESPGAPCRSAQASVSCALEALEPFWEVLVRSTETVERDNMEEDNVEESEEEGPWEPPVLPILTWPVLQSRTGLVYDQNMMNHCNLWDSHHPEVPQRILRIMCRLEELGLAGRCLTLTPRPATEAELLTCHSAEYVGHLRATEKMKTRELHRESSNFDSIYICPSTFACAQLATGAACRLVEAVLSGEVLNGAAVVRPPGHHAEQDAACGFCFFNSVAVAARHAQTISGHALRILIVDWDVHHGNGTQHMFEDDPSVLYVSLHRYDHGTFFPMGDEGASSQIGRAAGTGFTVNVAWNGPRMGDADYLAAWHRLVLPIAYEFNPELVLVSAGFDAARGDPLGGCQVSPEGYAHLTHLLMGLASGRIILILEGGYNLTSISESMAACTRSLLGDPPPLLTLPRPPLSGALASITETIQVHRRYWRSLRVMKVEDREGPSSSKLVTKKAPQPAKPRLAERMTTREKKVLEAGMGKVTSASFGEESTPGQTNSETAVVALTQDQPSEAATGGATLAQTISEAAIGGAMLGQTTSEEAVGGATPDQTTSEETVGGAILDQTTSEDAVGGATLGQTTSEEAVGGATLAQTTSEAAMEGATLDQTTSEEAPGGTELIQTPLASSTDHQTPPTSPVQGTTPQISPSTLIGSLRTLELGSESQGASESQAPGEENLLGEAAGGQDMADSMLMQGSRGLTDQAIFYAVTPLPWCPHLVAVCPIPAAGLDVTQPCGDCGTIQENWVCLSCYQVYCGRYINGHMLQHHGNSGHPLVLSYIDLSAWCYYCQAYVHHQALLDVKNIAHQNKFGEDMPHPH
In words: Inhibition of human recombinant HDAC6. Conditions: concentration not given here.

The target of assay [10] is Histone deacetylase 3 (Homo sapiens) (UniProt O15379). Description: Inhibition of human recombinant HDAC3. The conditions noted are these: concentration not given here.
For assay [11], the target named is T1, Histone deacetylase (Homo sapiens). In words: Inhibition of human HDAC at 1 uM.
Assay [12] concerns HCT-116. Description: Cytotoxicity against human HCT116 cells assessed as cell viability after 96 hrs by MTS reduction assay in presence of diamine oxidase inhibitor aminoguanidine. Conditions: HCT-116, 96 h. It counts as functional, cell-based. In outline:
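HCT116 cells in McCoy's 5A with 10% fetal calf serum, 37 °C, 5% CO2; 3000 cells/well seeded in triplicate and attached overnight. Medium replaced with fresh medium containing a range of compound concentrations for 96 h. CellTiter 96 One Solution MTS added for 1.5 h at 37 °C, absorbance read at 490 nm. Two separate experiments averaged to give IC50.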

Chain of Histone deacetylase 3 (Homo sapiens) (O15379 whole entry): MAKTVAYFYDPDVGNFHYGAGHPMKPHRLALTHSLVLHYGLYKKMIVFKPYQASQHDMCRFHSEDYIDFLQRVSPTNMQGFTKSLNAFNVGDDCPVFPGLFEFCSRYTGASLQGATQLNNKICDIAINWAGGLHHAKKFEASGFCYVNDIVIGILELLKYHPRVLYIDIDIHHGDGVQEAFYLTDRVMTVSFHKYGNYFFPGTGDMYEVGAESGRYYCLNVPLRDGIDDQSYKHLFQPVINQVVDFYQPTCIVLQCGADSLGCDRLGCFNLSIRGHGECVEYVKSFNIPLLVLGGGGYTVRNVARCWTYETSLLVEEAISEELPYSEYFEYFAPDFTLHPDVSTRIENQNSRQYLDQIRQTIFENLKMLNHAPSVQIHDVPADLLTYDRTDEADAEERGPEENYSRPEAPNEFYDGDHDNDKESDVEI

The inhibition is the share of the control response that was lost under treatment. Usually IC50 stands for the concentration needed to halve the response being measured. On to `O=C(CCCCC(=O)NCCCNCCCCNCCSc1ccccc1)NO`, for which the Fold change with HCT-116 [1] was 12.06; in the assay with HCT-116 [3] it was 72.9; in the assay on HCT-116 [5], 2.56; with HCT-116 [6] it was 2.38. Besides, the inhibition in assay [2] amounted to 6.7%. In addition, in the assay with HCT-116 [4], the half-maximal inhibitory concentration (IC50) is more than 100 µM.

For `O=C(CCCCCC(=O)NCCCNCCCCNCCC(c1ccccc1)c1ccccc1)NO`, in [2], the inhibition was determined as 46.3%. Besides, the IC50 in the assay with HCT-116 [4] was more than 100 µM.

The compound `O=C(CCCCCCC(=O)NCCCNCCCNCCCNCCC(c1ccccc1)c1ccccc1)NO` returned an inhibition in [2] of 55.2%. For the same compound, the IC50 with HCT-116 [4] is more than 100 µM.

In general, Ki refers to a dissociation constant, usually derived from enzyme kinetics or from competition with a known ligand. For `CC(C)(C)c1ccc(CNCCCCNCCCNC(=O)CCCC(=O)NCc2ccc(C(=O)Nc3ccccc3N)cc2)cc1`, the inhibition was 28% in assay [2] and 37.4% in assay [7]. Further, the IC50 in the assay on HCT-116 [4] was more than 100 µM. Besides, affinity in assay [8] was put at a Ki of 7.7 µM.

`CN(C)c1ccc(CN(CCCNCCCCNCc2ccc(C(C)(C)C)cc2)C(=O)CCCCC(=O)NO)cc1` gave an inhibition in assay [2] of 2%.

With `O=C(CCCCCCC(=O)NCCCNCCCCNCc1ccccc1-c1ccccc1)NO`, the Fold change with HCT-116 [1] was found to be 7.82; with HCT-116 [3], 36.3; with HCT-116 [5], 1.64; in the assay with HCT-116 [6], 5.19. For the same compound, in assay [2], the inhibition worked out at 38.6%. Besides, the IC50 with HCT-116 [4] is more than 100 µM.

With `CC(C)c1ccc(CNCCCCNCCCNC(=O)CCCCCCC(=O)NO)cc1`, the Fold change in the assay with HCT-116 [1] is recorded as 4.74; with HCT-116 [3] it was 11.98; with HCT-116 [5] it was 0.86; with HCT-116 [6], 0. In assay [2], the inhibition came out at 41.4%. In addition, the IC50 with HCT-116 [4] was more than 100 µM.

On to `CC(C)c1ccc(CNCCCCNCCCNC(=O)CCCCC(=O)NO)cc1`, for which the Fold change with HCT-116 [1] came to 14.22; with HCT-116 [3], 75.7; with HCT-116 [5], 3.01; with HCT-116 [6] it was 3.76. The compound also registered an inhibition in [2] of 15.9%. Also, in the assay with HCT-116 [4], the IC50 was more than 100 µM.

For `CN(C)c1ccc(CNCCCCNCCCNC(=O)CCCCCCC(=O)NO)cc1`, the Fold change with HCT-116 [1] was determined as 1.36; in the assay on HCT-116 [3], 6.76; with HCT-116 [5], 0.46; in the assay with HCT-116 [6] it was 0. Further, the inhibition in assay [2] came out at 46.7%. The 50% inhibitory concentration (IC50) in the assay with HCT-116 [4] is more than 100 µM.

Consider `O=C(CCCCC(=O)NCCCNCCCCNCc1ccccc1-c1ccccc1)NO`, for which the Fold change in the assay with HCT-116 [1] was determined as 17.4; in the assay with HCT-116 [3] it was 89.01; with HCT-116 [5] it was 2.01; in the assay on HCT-116 [6], 3.34. In addition, the inhibition in assay [2] was 71.3%. The 50% inhibitory concentration (IC50) in the assay with HCT-116 [4] was more than 100 µM.

In turn, `Nc1ccccc1NC(=O)c1ccc(CNC(=O)CCCCCCC(=O)NCCCNCCCCNCCC(c2ccccc2)c2ccccc2)cc1` registered an inhibition in assay [7] of 66.7%. In addition, in the assay with HCT-116 [4], the IC50 is more than 100 µM.

As to `O=C(CCCCCCC(=O)NCCCNCCCCNCCSc1ccccc1)NO`, the Fold change with HCT-116 [1] came out at 11.68; in the assay on HCT-116 [3] it was 101.36; with HCT-116 [5] it was 1.98; in the assay with HCT-116 [6], 0. This compound also showed an inhibition in assay [2] of 16.5%. The IC50 in the assay with HCT-116 [4] is more than 100 µM.

With `CC(C)(C)c1ccc(CNCCCCNCCCNC(=O)CCCCCCC(=O)NCc2ccc(C(=O)Nc3ccccc3N)cc2)cc1`, the Fold change in the assay with HCT-116 [1] is recorded as 1.12; in the assay on HCT-116 [3], 2.27; with HCT-116 [5], 2.55; in the assay on HCT-116 [6], 1.19. Besides, the inhibition in assay [2] worked out at 30.8%; in assay [7], 51.2%; in [9], 11.7%; in [10], 1.3%. Further, in the assay on HCT-116 [4], the IC50 is more than 100 µM.

In turn, `O=C(CCCCCCCC(=O)NCCCNCCCCNCCC(c1ccccc1)c1ccccc1)NO` showed an inhibition in assay [2] of 54.6%. Further, the IC50 in the assay with HCT-116 [4] is more than 100 µM.

In the case of `O=C(CCCCCCCCC(=O)NCCCNCCCCNCCC(c1ccccc1)c1ccccc1)NO`, the Fold change turned out to be 0.95 with HCT-116 [1], 1.97 in the assay on HCT-116 [3], 0.41 with HCT-116 [5] and 0 in the assay with HCT-116 [6]. The compound also showed an inhibition in [2] of 73.9%. Moreover, the IC50 in the assay on HCT-116 [4] is more than 100 µM.

With `CC(C)(C)c1ccc(CNCCCCNCCCNC(=O)CCCCCC(=O)NO)cc1`, the Fold change was 20.84 with HCT-116 [1], 253.25 in the assay with HCT-116 [3], 2.33 in the assay on HCT-116 [5] and 21.49 in the assay with HCT-116 [6]. Moreover, the results for the inhibition in assay [9] and in [10] were 99.7% and 99.1%, respectively. In the assay with HCT-116 [4], the half-inhibitory concentration (IC50) is more than 100 µM.

Turning to `CN(C)c1ccc(CN(CCCNCCCCN)C(=O)CCCCCCC(=O)NO)cc1`, the inhibition in assay [11] and in [2] was 58.6% throughout. Also, the Fold change came to 1.95 in the assay on HCT-116 [1], 6.07 with HCT-116 [3], 0.49 with HCT-116 [5] and 0 in the assay on HCT-116 [6]. Besides, the 50% inhibitory concentration (IC50) with HCT-116 [4] was 38.6 µM; in the assay with HCT-116 [12], more than 100 µM.

As to `CC(C)(C)c1ccc(CNCCCCNCCCNC(=O)CCCCCCCC(=O)NO)cc1`, the Fold change is 3.25 in the assay on HCT-116 [1], 11.99 in the assay with HCT-116 [3], 0.61 in the assay with HCT-116 [5] and 0 in the assay on HCT-116 [6]. In addition, in assay [2], the inhibition was found to be 88.7%. Further, the IC50 with HCT-116 [4] was more than 100 µM.
